Results from PMC10753549 (ACS Omega, 2023).
Where a name gives a salt, the structure may show the parent alone.

Key:
[1] = tested on: Zika virus strain MR766; assay: Anti-ZIKV viral immunofluorescence assay in Vero cells; format: cell-based, Zika virus (MR766 Africa lineage)
Method in brief: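 Vero cells kept in DMEM with 10% FBS, 1% penicillin/streptomycin and 2 mM L-glutamine. They were pretreated with test compound at ten concentrations, then infected with MR766 virus stock grown in C6/36 mosquito cells (5 μL inoculum per well). After 24 h the cells were fixed in 4% paraformaldehyde and read by immunofluorescence. Mycophenolic acid was the positive control. EC50 came from 10-point dose–response curves in triplicate. CC50 was measured in uninfected Vero cells, and SI = CC50/EC50.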

[2] = Cytotoxicity assay on Vero cells; format: cell-based; settings: African green monkey, virus-uninfected Vero cells, CC50 (50% cytotoxic concentration), 10-point dose–response curves in triplicate
Method in brief: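 Vero cells were grown in DMEM with 10% FBS, 1% penicillin/streptomycin and 2 mM L-glutamine. Virus-uninfected cells were exposed to test compound at ten concentrations. CC50 was calculated from the 10-point dose–response curves, run in triplicate.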

[3] = tested on: ZIKV; settings: read-out: EC50 (anti-ZIKV); in vitro assays; ref Pathak et al. (2020) [49]; cited from earlier work
[4] = tested on: ZIKV NS3 protease; settings: read-out: IC50 (viral protease); ref Pathak et al. (2020) [49]; cited from earlier work
[5] = tested on: brine shrimp (Artemia salina); assay: Brine shrimp lethality bioassay
[6] = tested on: NS2B-NS3 protease; settings: NS2B-NS3 inhibitors; cited from earlier work

COc1c(C)c2c(c(O)c1C/C=C(\C)CCC(=O)O)C(=O)OC2 [MPA, mycophenolic acid]
SI: Selectivity index (CC50/EC50) ([1]; ZIKV MR766 / Vero cells): >1063
EC50 ([1]; Zika virus, Vero, 24 h, read-out: EC50 (median effective concentration)): 0.94 µM
CC50 [2]: > 1000 µM

C=C[C@@H]1C[C@]1(NC(=O)[C@@H]1C[C@@H](Oc2ncc(OC)c3ccc(Cl)cc23)CN1C(=O)[C@@H](NC(=O)OC(C)(C)C)C(C)(C)C)C(=O)NS(=O)(=O)C1CC1 [asunaprevir]
EC50 [3]: 4.7 µM
IC50 [4]: 6 µM

CN1[C@@H]2CC[C@H]1C[C@@H](OC(=O)C(CO)c1ccccc1)C2 (stereo partly shown) [Atropine SO4, Atropine sulfate monohydrate]
nauplii mortality ([5]; after 24 h): below 20%

CO[C@@H]1[C@@H](OC(N)=O)[C@@H](O)[C@H](Oc2ccc3c(O)c(NC(=O)c4ccc(O)c(CC=C(C)C)c4)c(=O)oc3c2C)OC1(C)C [novobiocin]
IC50 [6]: 14.2 µM

erythrosine B
IC50 [6]: 1.7 µM

CC(C)C[C@H]1C(=O)N2CCC[C@H]2[C@]2(O)O[C@](NC(=O)[C@@H]3C=C4c5cccc6[nH]c(Br)c(c56)C[C@H]4N(C)C3)(C(C)C)C(=O)N12 [bromocriptine]
IC50 [6]: 21.6 µM

COc1ccc2c(O[C@@H]3C[C@H]4C(=O)N[C@]5(C(=O)NS(=O)(=O)C6CC6)C[C@H]5/C=C\CCCCN(C)C(=O)[C@@H]4C3)cc(-c3nc(C(C)C)cs3)nc2c1C [simeprevir]
IC50 [4]: 2.6 µM

COc1ccc2cc3[n+](cc2c1OC)CCc1cc2c(cc1-3)OCO2 [Berberine chloride, berberine chloride]
nauplii mortality ([5]; at 125 μg/mL, 24 h): all the nauplii were dead
LD50 (median lethal dose) ([5]; brine shrimp nauplii, 24 h, probit analysis of 6-point dose (16–500 μg/mL)): 27.0 µg/mL

Oc1cccc(-c2c3nc(c(-c4cccc(O)c4)c4ccc([nH]4)c(-c4cccc(O)c4)c4nc(c(-c5cccc(O)c5)c5ccc2[nH]5)CC4)C=C3)c1 [temoporfin]
IC50 [6]: 1.1 µM
